Compound activity deposited in PubChem by several laboratories.
NTR1 agonist – agonists of human NTR1, primary screen, imaging, U2OS cells, beta-arrestin-GFP, high content; AID 493036, 2011; activation, % at 20 µM; hit rate 0.17% among 330,000; Neurotensin receptor type 1 (Homo sapiens), P30989; NTR1-U2OS beta-arrestin-GFP spot imaging, agonist mode;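 active = activation at or above 40% of the spot to cytoplasm intensity ratio, with at least 20 cells analyzed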
PKA-R2B activ – activators of PKA-R2B holoenzyme, primary screen, biochemical, fluorescence polarization, Cy5-IP20, human. cAMP-dependent protein kinase catalytic subunit beta (Homo sapiens) + cAMP-dependent …. hit rate 0.079% among 340,000. activation, % at 11.4 µM. PKA-R2B holoenzyme dissociation; R2B truncated from residue 108, S112A mutant; 0% DMSO only, 100% 113 µM cGMP;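 active = activation above a cutoff set at the mean over all compounds plus 3 SD, cut at about 18% in these data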;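 also: higher means more holoenzyme dissociation and a rise in polarization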
CAL PDZ FP-1 – untagged CAL PDZ binding inhibitors, primary screen, biochemical, fluorescence polarization, HTS | Golgi-associated PDZ and coiled-coil motif-containing protein (Homo sapiens), Q9HD26 | inhibition, % at 24.9 µM | purified CAL PDZ, TMR-peptide fluorescence polarization, 1 h | hit rate 0.92% among 300,000;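 active = mean inhibition of at least 30% with at least half of replicates also reaching 30%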
CAL PDZ FP-2 – CAL PDZ peptide-binding inhibitors, primary screen, biochemical, fluorescence polarization, Cer-tagged CAL PDZ, HTS. inhibition, % at 20 µM. Golgi-associated PDZ and coiled-coil motif-containing protein (Homo sapiens), Q9HD26. hit rate 0.02% among 330,000. purified CAL PDZ, TMR-peptide fluorescence polarization, 1 h;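 active = highest replicate inhibition of at least 40%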
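material = purified tagged CAL PDZ domain construct (CerCALP) | compound dosing = 20 µM, one dose | times = 1 h at RT | measured by = fluorescence polarization from S- and P-plane intensities, G-factor corrected | read-out = inhibition from polarization loss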
PKA-R1A activ – activators of PKA-R1A holoenzyme, primary screen, biochemical, fluorescence polarization, Cy5-IP20, bovine R1A, mouse PKAc | activation, % at 11.4 µM | PKA-R1A dissociation; scaled: DMSO 0%, 113 µM cGMP 100% | hit rate 0.083% among 340,000 | cAMP-dependent protein kinase type I-alpha regulatory subunit (Bos taurus) + …;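 active = percent activation above the mean of all tested compounds plus 3 SD, cut at about 19% in these data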;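 also: higher means more PKAc released from R1A so a rise in polarization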
dFosB activator – activators of delta FosB homodimer, primary screen, biochemical, fluorescence polarization, TAMRA-CDK5 oligo, single point; purified delta FosB; percent of positive-control signal above neutral wells; activation, % at 25 µM; hit rate 0.99% among 340,000; AID 493131, 2011;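 active = mean activation above about 17%, with every replicate also reaching it, limit read from the data, passing the limit was not always enough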
Target sequence (P13346 whole entry, looked up): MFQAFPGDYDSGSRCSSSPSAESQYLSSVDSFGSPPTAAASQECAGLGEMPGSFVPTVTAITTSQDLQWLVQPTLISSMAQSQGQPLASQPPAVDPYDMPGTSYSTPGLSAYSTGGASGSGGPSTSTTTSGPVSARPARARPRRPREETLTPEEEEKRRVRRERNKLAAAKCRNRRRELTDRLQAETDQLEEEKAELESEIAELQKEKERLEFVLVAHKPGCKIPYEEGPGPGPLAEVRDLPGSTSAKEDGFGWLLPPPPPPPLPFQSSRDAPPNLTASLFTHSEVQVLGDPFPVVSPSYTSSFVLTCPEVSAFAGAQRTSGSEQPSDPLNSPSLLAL
Hits are given with their value. A selection: hits, their analogues and other compounds. The true share with any hit is near 2%.

Results for FC(F)(F)c1cc(CCN2CCNC[C@H]2Cc2cccc3ccccc23)cc(C(F)(F)F)c1 ?
NTR1 agonist: 51; PKA-R2B activ: inactive; CAL PDZ FP-1: inactive; CAL PDZ FP-2: inactive; PKA-R1A activ: inactive; dFosB activator: inactive

What do the screens show for `N#Cc1ccc(NC(=O)NN2CCCCCC2)cc1`?
PKA-R2B activ: inactive; CAL PDZ FP-1: 82; CAL PDZ FP-2: inactive; PKA-R1A activ: inactive; dFosB activator: inactive

How did CCOc1ccc(-n2cnnn2)cc1S(=O)(=O)NCCc1ccc(OC)c(OC)c1 do in these assays?
NTR1 agonist: inactive; PKA-R2B activ: inactive; CAL PDZ FP-1: inactive; CAL PDZ FP-2: inactive; PKA-R1A activ: inactive; dFosB activator: inactive

Results for O=C(Nc1cccc(C(=O)N2CCOCC2)c1)c1ccccc1 ?
NTR1 agonist: inactive; PKA-R2B activ: inactive; CAL PDZ FP-1: inactive; CAL PDZ FP-2: inactive; PKA-R1A activ: inactive; dFosB activator: inactive

How did O=C(OCc1cn([C@@H]2C[C@H](c3ccc(Cl)cc3)N(C(=O)c3cccs3)C[C@H]2O)nn1)c1ccccc1 do in these assays?
PKA-R2B activ: inactive; PKA-R1A activ: inactive

Results for COc1ccc(OC)c2sc(N(CCN(C)C)C(=O)c3ccc4ccccc4c3)nc12 ?
NTR1 agonist: inactive; PKA-R2B activ: inactive; CAL PDZ FP-1: inactive; CAL PDZ FP-2: inactive; PKA-R1A activ: inactive; dFosB activator: 30

Results for COc1cc(C(=O)Nc2ccc(-c3nc4cc(C)ccc4o3)c(O)c2)cc(OC)c1OC ?
NTR1 agonist: inactive; PKA-R2B activ: inactive; CAL PDZ FP-1: inactive; CAL PDZ FP-2: inactive; PKA-R1A activ: inactive; dFosB activator: 26.9

Results for c1ccc2c(NC3=NCCCCS3)cccc2c1 ?
NTR1 agonist: inactive; PKA-R2B activ: inactive; CAL PDZ FP-1: 34; PKA-R1A activ: inactive; dFosB activator: inactive

How did O=C(CCC(=O)Nc1ccccc1Cl)NNC(=O)C1CCCCC1 do in these assays?
NTR1 agonist: inactive; PKA-R2B activ: inactive; CAL PDZ FP-1: inactive; CAL PDZ FP-2: inactive; PKA-R1A activ: inactive; dFosB activator: inactive

Results for CCn1cc(S(=O)(=O)CC(=O)Nc2ccc(C)cc2)c2ccccc21 ?
NTR1 agonist: inactive; PKA-R2B activ: inactive; CAL PDZ FP-1: 53; CAL PDZ FP-2: inactive; PKA-R1A activ: inactive; dFosB activator: inactive

Results for O=C(NC1CCCCC1)C(=S)NCCc1ccccc1 ?
NTR1 agonist: inactive; PKA-R2B activ: inactive; CAL PDZ FP-1: 43; CAL PDZ FP-2: inactive; PKA-R1A activ: inactive; dFosB activator: inactive

What do the screens show for `CC(C)(C)C(=O)Cn1c(=N)n(Cc2ccccc2)c2ccccc21`?
NTR1 agonist: inactive; PKA-R2B activ: inactive; CAL PDZ FP-1: inactive; CAL PDZ FP-2: inactive; PKA-R1A activ: inactive; dFosB activator: inactive

What do the screens show for `O=[N+]([O-])c1ccc(SCc2ccco2)cc1N1CCOCC1`?
NTR1 agonist: inactive; PKA-R2B activ: inactive; CAL PDZ FP-1: 45; CAL PDZ FP-2: inactive; PKA-R1A activ: inactive; dFosB activator: inactive

How did N#Cc1cccc2c1-c1ccccc1/C2=N/NC(N)=S do in these assays?
NTR1 agonist: inactive; PKA-R2B activ: inactive; CAL PDZ FP-1: 56.1; CAL PDZ FP-2: inactive; PKA-R1A activ: inactive; dFosB activator: inactive

How did c1cc2c(cc1Cn1cnnn1)OCO2 do in these assays?
NTR1 agonist: inactive; PKA-R2B activ: inactive; CAL PDZ FP-1: 62; CAL PDZ FP-2: inactive; PKA-R1A activ: inactive; dFosB activator: inactive

Results for CNC(=O)c1nn(C)c(=O)[nH]c1=O ?
PKA-R2B activ: inactive; CAL PDZ FP-1: inactive; CAL PDZ FP-2: inactive; PKA-R1A activ: inactive; dFosB activator: inactive

Results for CCCCc1c(C)nc2nc(SCc3ccc(Cl)cc3)[nH]n2c1=O ?
PKA-R2B activ: inactive; CAL PDZ FP-1: inactive; CAL PDZ FP-2: inactive; PKA-R1A activ: inactive; dFosB activator: inactive

How did Oc1ccccc1-c1cc(-c2ccccc2)n[nH]1 do in these assays?
NTR1 agonist: inactive; PKA-R2B activ: inactive; CAL PDZ FP-1: inactive; CAL PDZ FP-2: inactive; PKA-R1A activ: inactive; dFosB activator: inactive

Results for Cc1ccc2c(c1)C(=O)C(=O)N2Cc1ccc(Cl)cc1 ?
NTR1 agonist: inactive; PKA-R2B activ: inactive; CAL PDZ FP-1: inactive; CAL PDZ FP-2: inactive; PKA-R1A activ: inactive; dFosB activator: inactive

Results for CCN(CC)S(=O)(=O)c1ccc(N2CCCC2)c(NC(=O)C2CCCCC2)c1 ?
NTR1 agonist: inactive; PKA-R2B activ: inactive; CAL PDZ FP-1: 40; CAL PDZ FP-2: inactive; PKA-R1A activ: inactive; dFosB activator: inactive

What do the screens show for `CS(=O)(=O)c1ccc(Cl)c(NC(=O)COC(=O)c2c(Cl)cccc2Cl)c1`?
NTR1 agonist: inactive; PKA-R2B activ: inactive; CAL PDZ FP-1: inactive; CAL PDZ FP-2: inactive; PKA-R1A activ: inactive; dFosB activator: inactive

What do the screens show for `Cc1cc(C)nc(Nc2n[nH]c(-c3ccccc3Cl)n2)n1`?
NTR1 agonist: inactive; PKA-R2B activ: inactive; CAL PDZ FP-1: 38.2; CAL PDZ FP-2: inactive; PKA-R1A activ: inactive; dFosB activator: inactive

Results for Cc1ccc(S(=O)(=O)N2CC=C(c3c(C)n(C)c4ccccc34)CC2)cc1 ?
NTR1 agonist: inactive; PKA-R2B activ: inactive; CAL PDZ FP-1: inactive; CAL PDZ FP-2: inactive; PKA-R1A activ: inactive; dFosB activator: inactive

How did CCCCCC(=O)N1C[C@H](n2cc(-c3ccc(F)cc3)nn2)[C@@H](O)C[C@@H]1c1ccc(C)cc1 do in these assays?
PKA-R2B activ: inactive; PKA-R1A activ: inactive

How did O=C(NCc1cccs1)c1cc(S(=O)(=O)N2CCOCC2)c(Cl)cc1Cl do in these assays?
NTR1 agonist: inactive; PKA-R2B activ: inactive; CAL PDZ FP-1: inactive; CAL PDZ FP-2: inactive; PKA-R1A activ: inactive; dFosB activator: inactive

What do the screens show for `CCn1c(C)nc2cc(C(=O)N/N=C/c3cccc(OC)c3O)ccc21`?
NTR1 agonist: inactive; PKA-R2B activ: inactive; CAL PDZ FP-1: inactive; CAL PDZ FP-2: inactive; PKA-R1A activ: inactive; dFosB activator: 22

What do the screens show for `Cc1cc(C)cc(NC(=O)CSc2nc(=O)n3cc(C)ccc3n2)c1`?
NTR1 agonist: inactive; PKA-R2B activ: inactive; CAL PDZ FP-1: inactive; CAL PDZ FP-2: inactive; PKA-R1A activ: inactive; dFosB activator: inactive

How did O=C(CNC(=O)c1ccc2c(c1)OCCO2)N/N=C/c1ccc(Cl)cc1 do in these assays?
NTR1 agonist: inactive; PKA-R2B activ: inactive; CAL PDZ FP-1: 70; CAL PDZ FP-2: inactive; PKA-R1A activ: inactive; dFosB activator: inactive

What do the screens show for `O=C1c2ccsc2SCCN1Cc1ccc(F)cc1`?
NTR1 agonist: inactive; PKA-R2B activ: inactive; CAL PDZ FP-1: 39; PKA-R1A activ: inactive; dFosB activator: inactive
